The values that follow come from ChEMBL document CHEMBL1148385, “Synthesis and opioid activity of side-chain-to-side-chain cyclic dynorphin A-(1-11) amide analogues cyclized between positions 2 and 5. 1. Substitutions in position 3” (J Med Chem, 2004).

Where a SMILES comes first, the peptide text is derived from it.

Assay [1] deals with T1, Kappa-type opioid receptor (Rattus norvegicus, UniProt P34975). Put plainly: Binding affinity towards Opioid receptor kappa 1 expressed in CHO cells was determined by using [3H]diprenorphine as radioligand. In kind it is cell-based. The method in brief:
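Competition binding at room temperature on CHO cells stably expressing cloned rat κ (radioligand [³H]diprenorphine, KD 0.45 nM), rat μ ([³H]DAMGO, KD 0.49 nM) or mouse δ ([³H]DPDPE, KD 1.76 nM) receptors. Peptidase inhibitors (10 μM bestatin, 30 μM captopril, 50 μM L-leucyl-L-leucine) and 3 mM Mg²⁺ present. Nonspecific binding defined with 10 μM Dyn A-(1–13)NH₂, DAMGO or DPDPE respectively. Logistic fit for IC50; Ki via Cheng–Prusoff; mean ± SEM, ≥3 assays.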

Another assay has as its target Mu-type opioid receptor (Rattus norvegicus, UniProt P33535). The assay is described as follows: Binding affinity towards Opioid receptor mu 1 expressed in CHO cells was determined by using[3H]DAMGO as radioligand. In kind it is cell-based.
In assay [2] the target is T1, Kappa-type opioid receptor. The assay is described as follows: Inhibition of forskolin-stimulated adenylyl cyclase activity by compound in CHO cells expressing Opioid receptor kappa 1. In kind it is functional, cell-based. The method in brief:
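CHO cells stably expressing cloned rat κ receptor were incubated 40 min at 37 °C with 50 μM forskolin and various peptide concentrations. RO20-1724 (50 μM) and peptidase inhibitors (bestatin, captopril, L-leucyl-L-leucine) were present. [³H]cAMP was counted, with [¹⁴C]cAMP added for recovery correction and counts corrected for crossover. Mean ± SEM of 2–3 separate assays.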

Assay [3] deals with Delta-type opioid receptor (Mus musculus, UniProt P32300). Put plainly: Binding affinity towards opioid receptor delta 1 expressed in CHO cells was determined by using [3H]DPDPE as radioligand. In kind it is cell-based.
Chain of Delta-type opioid receptor (P32300 whole entry): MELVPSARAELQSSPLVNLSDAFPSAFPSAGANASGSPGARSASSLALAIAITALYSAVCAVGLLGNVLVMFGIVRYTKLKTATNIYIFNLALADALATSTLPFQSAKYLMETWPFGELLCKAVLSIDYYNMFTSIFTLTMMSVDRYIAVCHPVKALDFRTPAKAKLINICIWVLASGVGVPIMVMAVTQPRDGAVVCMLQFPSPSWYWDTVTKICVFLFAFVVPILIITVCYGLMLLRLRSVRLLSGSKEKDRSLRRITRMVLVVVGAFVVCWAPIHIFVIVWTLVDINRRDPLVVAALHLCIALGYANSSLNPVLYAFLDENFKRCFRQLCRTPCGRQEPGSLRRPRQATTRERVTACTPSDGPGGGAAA

Chain of Mu-type opioid receptor (P33535 whole entry): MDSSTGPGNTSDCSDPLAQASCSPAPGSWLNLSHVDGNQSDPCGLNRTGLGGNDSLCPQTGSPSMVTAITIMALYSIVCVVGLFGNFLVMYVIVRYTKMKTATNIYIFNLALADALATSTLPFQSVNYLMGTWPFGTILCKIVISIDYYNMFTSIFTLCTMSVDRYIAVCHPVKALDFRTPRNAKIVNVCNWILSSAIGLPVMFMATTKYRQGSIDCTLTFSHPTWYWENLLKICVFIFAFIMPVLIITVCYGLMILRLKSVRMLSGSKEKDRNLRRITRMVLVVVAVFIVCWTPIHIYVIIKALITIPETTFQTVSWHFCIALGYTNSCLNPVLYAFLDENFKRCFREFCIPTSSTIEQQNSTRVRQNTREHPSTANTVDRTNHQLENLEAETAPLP
T1 sequence (P34975 whole entry): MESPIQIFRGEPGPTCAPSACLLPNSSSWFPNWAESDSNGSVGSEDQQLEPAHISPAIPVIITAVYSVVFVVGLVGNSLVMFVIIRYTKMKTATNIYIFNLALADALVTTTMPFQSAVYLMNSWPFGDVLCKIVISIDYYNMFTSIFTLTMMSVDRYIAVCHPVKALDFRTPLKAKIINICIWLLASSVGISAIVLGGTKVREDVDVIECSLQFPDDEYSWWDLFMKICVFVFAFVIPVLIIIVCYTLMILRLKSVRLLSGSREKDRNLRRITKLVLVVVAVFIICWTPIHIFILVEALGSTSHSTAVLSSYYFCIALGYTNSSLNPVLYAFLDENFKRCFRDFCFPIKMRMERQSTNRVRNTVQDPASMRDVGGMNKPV

Take `CC[C@H](C)[C@H](NC(=O)[C@H](CCCN=C(N)N)NC(=O)[C@H](CCCN=C(N)N)NC(=O)[C@H](CC(C)C)NC(=O)[C@H](Cc1ccccc1)NC(=O)CNC(=O)CNC(=O)[C@@H](N)Cc1ccc(O)cc1)C(=O)N[C@@H](CCCN=C(N)N)C(=O)N1CCC[C@H]1C(=O)N[C@@H](CCCCN)C(N)=O`: the Ki (in general, the equilibrium dissociation constant of an inhibitor or competing ligand from its target) in assay [1] turned out to be 0.14 nM. In other words, the sub-nanomolar range.

Consider `CC[C@H](C)[C@H](NC(=O)[C@H](CCCN=C(N)N)NC(=O)[C@H](CCCN=C(N)N)NC(=O)[C@@H]1CNC(=O)C[C@@H](NC(=O)[C@@H](N)Cc2ccc(O)cc2)C(=O)N[C@@H](C)C(=O)N[C@@H](Cc2ccccc2)C(=O)N1)C(=O)N[C@@H](CCCN=C(N)N)C(=O)N1CCC[C@H]1C(=O)N[C@@H](CCCCN)C(N)=O`, for which the values for the Ki (on Mu-type opioid receptor; in assay [1]; in assay [3]) were 2.52 nM, 1.1 nM and 30.8 nM, respectively. A half-maximal effect in assay [2] (EC50) was put at 0.65 nM.

As for `CC[C@H](C)[C@H](NC(=O)[C@H](CCCNC(=N)N)NC(=O)[C@H](CCCNC(=N)N)NC(=O)[C@H](CC(C)C)NC(=O)[C@H](Cc1ccccc1)NC(=O)[C@H](C)NC(=O)CNC(=O)[C@@H](N)Cc1ccc(O)cc1)C(=O)N[C@@H](CCCNC(=N)N)C(=O)N1CCC[C@H]1C(=O)N[C@@H](CCCCN)C(N)=O`, the Ki amounted to 16.4 nM on Mu-type opioid receptor and 0.26 nM in assay [1].

`CC[C@H](C)[C@H](NC(=O)[C@H](CCCN=C(N)N)NC(=O)[C@H](CCCN=C(N)N)NC(=O)[C@@H]1CNC(=O)C[C@@H](NC(=O)[C@@H](N)Cc2ccc(O)cc2)C(=O)N[C@H](Cc2c[nH]c3ccccc23)C(=O)N[C@@H](Cc2ccccc2)C(=O)N1)C(=O)N[C@@H](CCCN=C(N)N)C(=O)N1CCC[C@H]1C(=O)N[C@@H](CCCCN)C(N)=O`: the results for the inhibition constant Ki (on Mu-type opioid receptor; in assay [1]; in assay [3]) were 7.27 nM, 2.25 nM and 949 nM, respectively. Besides, in assay [2], the EC50 (as a rule, the midpoint of the concentration-response curve) was found to be 12 nM.

For the compound `CC[C@H](C)[C@H](NC(=O)[C@H](CCCN=C(N)N)NC(=O)[C@H](CCCN=C(N)N)NC(=O)[C@H](CN)NC(=O)[C@H](Cc1ccccc1)NC(=O)[C@H](Cc1c[nH]c2ccccc12)NC(=O)[C@@H](CC(=O)O)NC(=O)[C@@H](N)Cc1ccc(O)cc1)C(=O)N[C@@H](CCCN=C(N)N)C(=O)N1CCC[C@H]1C(=O)N[C@@H](CCCCN)C(N)=O`, the Ki stood at 3.41 nM on Mu-type opioid receptor, 1.34 nM in assay [1] and 927 nM in assay [3].

In the case of `CC[C@H](C)[C@H](NC(=O)[C@H](CCCN=C(N)N)NC(=O)[C@H](CCCN=C(N)N)NC(=O)[C@H](CN)NC(=O)[C@H](Cc1ccccc1)NC(=O)[C@@H](C)NC(=O)[C@@H](CC(=O)O)NC(=O)[C@@H](N)Cc1ccc(O)cc1)C(=O)N[C@@H](CCCN=C(N)N)C(=O)N1CCC[C@H]1C(=O)N[C@@H](CCCCN)C(N)=O`, the inhibitory constant (Ki) on Mu-type opioid receptor was 4.21 nM; in assay [1], 6.12 nM; in assay [3] it was 959 nM.

For the compound `CC[C@H](C)[C@H](NC(=O)[C@H](CCCN=C(N)N)NC(=O)[C@H](CCCN=C(N)N)NC(=O)[C@@H]1CNC(=O)C[C@@H](NC(=O)[C@@H](N)Cc2ccc(O)cc2)C(=O)NCC(=O)N[C@@H](Cc2ccccc2)C(=O)N1)C(=O)N[C@@H](CCCN=C(N)N)C(=O)N1CCC[C@H]1C(=O)N[C@@H](CCCCN)C(N)=O`, the inhibition constant (Ki) is 0.52 nM at Mu-type opioid receptor, 0.46 nM in assay [1] and 5.1 nM in assay [3]. In assay [2], this compound registered a 50% effective concentration (EC50) of 0.39 nM.

Take `CC[C@H](C)[C@H](NC(=O)[C@H](CCCN=C(N)N)NC(=O)[C@H](CCCN=C(N)N)NC(=O)[C@H](CC(C)C)NC(=O)[C@H](Cc1ccccc1)NC(=O)[C@H](Cc1c[nH]c2ccccc12)NC(=O)CNC(=O)[C@@H](N)Cc1ccc(O)cc1)C(=O)N[C@@H](CCCN=C(N)N)C(=O)N1CCC[C@H]1C(=O)N[C@@H](CCCCN)C(N)=O`: the inhibition constant (Ki) on Mu-type opioid receptor is 42.7 nM; in assay [1] it was 1.56 nM; in assay [3] it was 168 nM.

Turning to `CC[C@H](C)[C@H](NC(=O)[C@H](CCCN=C(N)N)NC(=O)[C@H](CCCN=C(N)N)NC(=O)[C@H](CN)NC(=O)[C@H](Cc1ccccc1)NC(=O)CNC(=O)[C@@H](CC(=O)O)NC(=O)[C@@H](N)Cc1ccc(O)cc1)C(=O)N[C@@H](CCCN=C(N)N)C(=O)N1CCC[C@H]1C(=O)N[C@@H](CCCCN)C(N)=O`, the Ki was 0.22 nM on Mu-type opioid receptor, 1.59 nM in assay [1] and 11.6 nM in assay [3].

In the case of `CC[C@H](C)[C@H](NC(=O)[C@H](CCCNC(=N)N)NC(=O)[C@H](CCCNC(=N)N)NC(=O)[C@@H]1CNC(=O)C[C@@H](NC(=O)[C@@H](N)Cc2ccc(O)cc2)C(=O)N[C@@H](Cc2c[nH]c3ccccc23)C(=O)N[C@@H](Cc2ccccc2)C(=O)N1)C(=O)N[C@@H](CCCNC(=N)N)C(=O)N1CCC[C@H]1C(=O)N[C@@H](CCCCN)C(N)=O`, the figures for the inhibition constant (Ki) (at Mu-type opioid receptor; in assay [1]; in assay [3]) were 2.09 nM, 1.33 nM and 7070 nM, respectively. In addition, in assay [2], it took 4.19 nM to reach a half-maximal effect (EC50).

Turning to `CC[C@H](C)[C@H](NC(=O)[C@H](CCCN=C(N)N)NC(=O)[C@H](CCCN=C(N)N)NC(=O)[C@H](CC(C)C)NC(=O)[C@H](Cc1ccccc1)NC(=O)CNC(=O)CNC(=O)[C@@H](N)Cc1ccc(O)cc1)C(=O)N[C@@H](CCCN=C(N)N)C(=O)N1CCC[C@H]1C(=O)N[C@@H](CCCCN)C(=O)N[C@@H](CC(C)C)C(=O)N[C@@H](CCCCN)C(N)=O`, the Ki at Mu-type opioid receptor was 1.88 nM; in assay [1], 0.39 nM; in assay [3] it was 6.07 nM.

As to `CC[C@H](C)[C@H](NC(=O)[C@H](CCCNC(=N)N)NC(=O)[C@H](CCCNC(=N)N)NC(=O)[C@H](CC(C)C)NC(=O)[C@H](Cc1ccccc1)NC(=O)[C@@H](C)NC(=O)CNC(=O)[C@@H](N)Cc1ccc(O)cc1)C(=O)N[C@@H](CCCNC(=N)N)C(=O)N1CCC[C@H]1C(=O)N[C@@H](CCCCN)C(N)=O`, the results for the Ki (at Mu-type opioid receptor; in assay [1]) were 19.8 nM and 0.34 nM, respectively.

For the compound `CC[C@H](C)[C@H](NC(=O)[C@H](CCCN=C(N)N)NC(=O)[C@H](CCCN=C(N)N)NC(=O)[C@H](CN)NC(=O)[C@H](Cc1ccccc1)NC(=O)[C@@H](Cc1c[nH]c2ccccc12)NC(=O)[C@@H](CC(=O)O)NC(=O)[C@@H](N)Cc1ccc(O)cc1)C(=O)N[C@@H](CCCN=C(N)N)C(=O)N1CCC[C@H]1C(=O)N[C@@H](CCCCN)C(N)=O`, the Ki at Mu-type opioid receptor stood at 4.57 nM; in assay [1], 1.26 nM; in assay [3], 813 nM.

In the case of `CC[C@H](C)[C@H](NC(=O)[C@H](CCCNC(=N)N)NC(=O)[C@H](CCCNC(=N)N)NC(=O)[C@@H]1CNC(=O)C[C@@H](NC(=O)[C@@H](N)Cc2ccc(O)cc2)C(=O)N2CCC[C@H]2C(=O)N[C@@H](Cc2ccccc2)C(=O)N1)C(=O)N[C@@H](CCCNC(=N)N)C(=O)N1CCC[C@H]1C(=O)N[C@@H](CCCCN)C(N)=O`, the results for the Ki (at Mu-type opioid receptor; in assay [1]; in assay [3]) were 125 nM, 9.03 nM and over 10000 nM, respectively. Besides, the half-maximal effective concentration (EC50) in assay [2] came out at 153 nM.

For `CC[C@H](C)[C@H](NC(=O)[C@H](CCCN=C(N)N)NC(=O)[C@H](CCCN=C(N)N)NC(=O)[C@H](CN)NC(=O)[C@H](Cc1ccccc1)NC(=O)CNC(=O)[C@@H](CC(=O)O)NC(=O)[C@@H](N)Cc1ccc(O)cc1)C(=O)N[C@@H](CCCN=C(N)N)C(=O)N1CCC[C@H]1C(=O)N[C@@H](CCCCN)C(=O)N[C@@H](CC(C)C)C(=O)N[C@@H](CCCCN)C(N)=O`, the inhibition constant (Ki) was 0.26 nM at Mu-type opioid receptor, 0.2 nM in assay [1] and 3.9 nM in assay [3].

On to `CC[C@H](C)[C@H](NC(=O)[C@H](CCCNC(=N)N)NC(=O)[C@H](CCCNC(=N)N)NC(=O)[C@@H]1CNC(=O)C[C@@H](NC(=O)[C@@H](N)Cc2ccc(O)cc2)C(=O)N[C@H](C)C(=O)N[C@@H](Cc2ccccc2)C(=O)N1)C(=O)N[C@@H](CCCNC(=N)N)C(=O)N1CCC[C@H]1C(=O)N[C@@H](CCCCN)C(N)=O`, for which the Ki was found to be 3.89 nM on Mu-type opioid receptor, 0.21 nM in assay [1] and 139 nM in assay [3]. For the same compound, in assay [2], it took 0.54 nM to reach a half-maximal effect (EC50).

As for `CC[C@H](C)[C@H](NC(=O)[C@H](CCCN=C(N)N)NC(=O)[C@H](CCCN=C(N)N)NC(=O)[C@H](CN)NC(=O)[C@H](Cc1ccccc1)NC(=O)[C@H](C)NC(=O)[C@@H](CC(=O)O)NC(=O)[C@@H](N)Cc1ccc(O)cc1)C(=O)N[C@@H](CCCN=C(N)N)C(=O)N1CCC[C@H]1C(=O)N[C@@H](CCCCN)C(N)=O`, the values for the inhibition constant (Ki) (on Mu-type opioid receptor; in assay [1]; in assay [3]) were 2.02 nM, 0.86 nM and 55.1 nM, respectively.

As for `CC[C@H](C)[C@H](NC(=O)[C@H](CCCNC(=N)N)NC(=O)[C@H](CCCNC(=N)N)NC(=O)[C@H](CC(C)C)NC(=O)[C@H](Cc1ccccc1)NC(=O)[C@@H](Cc1c[nH]c2ccccc12)NC(=O)CNC(=O)[C@@H](N)Cc1ccc(O)cc1)C(=O)N[C@@H](CCCNC(=N)N)C(=O)N1CCC[C@H]1C(=O)N[C@@H](CCCCN)C(N)=O`, the figures for the Ki (on Mu-type opioid receptor; in assay [1]; in assay [3]) were 45.9 nM, 5.41 nM and 1080 nM, respectively.

In the case of `CC[C@H](C)[C@H](NC(=O)[C@H](CCCN=C(N)N)NC(=O)[C@H](CCCN=C(N)N)NC(=O)[C@@H]1CNC(=O)C[C@@H](NC(=O)[C@@H](N)Cc2ccc(O)cc2)C(=O)NCC(=O)N[C@@H](Cc2ccccc2)C(=O)N1)C(=O)N[C@@H](CCCN=C(N)N)C(=O)N1CCC[C@H]1C(=O)N[C@@H](CCCCN)C(=O)N[C@@H](CC(C)C)C(=O)N[C@@H](CCCCN)C(N)=O` (HELM PEPTIDE1{Y.[dD].G.F.[O=C([C@H](CN[*:3])N[*:1])[*:2]].R.R.I.R.P.K.L.K.[am]}$PEPTIDE1,PEPTIDE1,2:R3-5:R3$$$V2.0), the Ki at Mu-type opioid receptor came out at 1.17 nM; in assay [1] it was 0.16 nM; in assay [3] it was 3.31 nM.
